Source: ChEMBL document CHEMBL4017530, “Mind the Metal: A Fragment Library-Derived Zinc Impurity Binds the E2 Ubiquitin-Conjugating Enzyme Ube2T and Induces Structural Rearrangements” (J Med Chem, 2017)
Residue numbers refer to the chain shown, from its start. pKd: −log10 of the molar value. Active and inactive are the calls of the source. The calls are words filed in the database; no cut-off is given here.

How the values were obtained:
[1] = tested on: T1, Ubiquitin-conjugating enzyme E2 T (Homo sapiens), Q9NPD8 [C86K,K91R,K95R]; assay: Binding affinity to N-terminally 6xHis-Smt3 tagged human Ube2T C86K/K91R/K95R mutant expressed in Escherichia coli by DSF method
T1 sequence (whole entry): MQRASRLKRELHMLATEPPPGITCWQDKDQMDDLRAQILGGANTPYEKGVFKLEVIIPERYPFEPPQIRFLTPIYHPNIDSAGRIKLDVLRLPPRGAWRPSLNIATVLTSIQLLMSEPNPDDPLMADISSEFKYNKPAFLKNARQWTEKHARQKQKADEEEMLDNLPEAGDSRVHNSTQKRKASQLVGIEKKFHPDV
Summary of the method: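 Compound ranged from 5 μM to 5 mM. Samples heated from 25 to 95 °C at 1 °C/min with fluorescence read at each step. Melting temperature shift was the read-out.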

[2] = tested on: T1, Ubiquitin-conjugating enzyme E2 T (Homo sapiens), Q9NPD8 [C86K,K91R,K95R]; assay: (§1) Binding affinity to N-terminally 6xHis-Smt3 tagged FANCL RING fused human Ube2T C86K/K91R/K95R mutant expressed in Escherichia coli by ITC method
Summary of the method: (§2)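 Titrations at 25 °C with stirring at 750 rpm in 100 mM Tris pH 8.0, 100 mM NaCl, 0.5 mM TCEP. Protein at approximately 50 μM. Titrant-into-buffer control used to correct for heat of dilution. Each titration repeated at least twice.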

[3] = tested on: T1, Ubiquitin-conjugating enzyme E2 T (Homo sapiens), Q9NPD8 [C86K,K91R,K95R]; assay: Binding affinity to biotin labeled Ube2T C86K/K91R/K95R mutant (unknown origin) assessed as association and dissociation response at 2 uM by biolayer interferometry analysis
Summary of the method: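 Bio-layer interferometry with compound at a lowest tested concentration of 2 μM. Association and dissociation responses were recorded.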

[4] = target: T2, Ubiquitin-conjugating enzyme E2 T (Homo sapiens) (UniProt Q9NPD8); assay: Reversible binding affinity to human 15N-labelled C-terminal flexible tail lacking Ube2T (1 to 154 residues) at 100 to 500 uM measured after overnight dialysis by NMR spectrocopy
T2 sequence (whole entry): T1 sequence (whole entry) with K86C, R91K, R95K
Summary of the method: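 HSQC on 50 μM 15N-Ube2T ΔC with compound at 100, 300 and 500 μM. Compound was then removed by overnight dialysis in 50 mM potassium phosphate pH 6.8, 85 mM NaCl, 1 mM DTT. HSQC recorded again and compared with the apo peak positions.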

[5] = tested on: T1, Ubiquitin-conjugating enzyme E2 T (Homo sapiens), Q9NPD8 [C86K,K91R,K95R]; assay: Binding affinity to N-terminally 6xHis-Smt3 tagged Ub fused human Ube2T C86K/K91R/K95R mutant expressed in Escherichia coli at 1.5 mM by ITC method; summary of the method: as §2
[6] = target: T3, Ubiquitin-conjugating enzyme E2 T (Homo sapiens, UniProt Q9NPD8, C86K/K91R/K95R); assay: Binding affinity to N-terminally 6xHis-Smt3 tagged human Ube2T C86K/K91R/K95R mutant expressed in Escherichia coli by ITC method; summary of the method: as §2
[7] = tested on: T1, Ubiquitin-conjugating enzyme E2 T (Homo sapiens), Q9NPD8 [C86K,K91R,K95R]; assay: Binding affinity to N-terminally 6xHis-Smt3 tagged human Ube2T C86K/K91R/K95R mutant expressed in Escherichia coli in presence of EDTA by ITC method
Summary of the method: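 ITC at 25 °C with stirring at 750 rpm, protein approx. 50 μM. Buffer was 100 mM Tris pH 8.0, 100 mM NaCl, 0.5 mM TCEP, plus 2 mM EDTA. Heat of dilution corrected by titrant-into-buffer control. Repeated at least twice.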

[8] = target: Ubiquitin-like modifier-activating enzyme 1 (Homo sapiens) (UniProt P22314); assay: Inhibition of recombinant human E1 charging with ubiquitin at 20 to 100 uM after 10 mins in presence of ATP by coomassie staining based SDS PAGE analysis
Chain of Ubiquitin-like modifier-activating enzyme 1 (Homo sapiens) (P22314 whole entry, looked up): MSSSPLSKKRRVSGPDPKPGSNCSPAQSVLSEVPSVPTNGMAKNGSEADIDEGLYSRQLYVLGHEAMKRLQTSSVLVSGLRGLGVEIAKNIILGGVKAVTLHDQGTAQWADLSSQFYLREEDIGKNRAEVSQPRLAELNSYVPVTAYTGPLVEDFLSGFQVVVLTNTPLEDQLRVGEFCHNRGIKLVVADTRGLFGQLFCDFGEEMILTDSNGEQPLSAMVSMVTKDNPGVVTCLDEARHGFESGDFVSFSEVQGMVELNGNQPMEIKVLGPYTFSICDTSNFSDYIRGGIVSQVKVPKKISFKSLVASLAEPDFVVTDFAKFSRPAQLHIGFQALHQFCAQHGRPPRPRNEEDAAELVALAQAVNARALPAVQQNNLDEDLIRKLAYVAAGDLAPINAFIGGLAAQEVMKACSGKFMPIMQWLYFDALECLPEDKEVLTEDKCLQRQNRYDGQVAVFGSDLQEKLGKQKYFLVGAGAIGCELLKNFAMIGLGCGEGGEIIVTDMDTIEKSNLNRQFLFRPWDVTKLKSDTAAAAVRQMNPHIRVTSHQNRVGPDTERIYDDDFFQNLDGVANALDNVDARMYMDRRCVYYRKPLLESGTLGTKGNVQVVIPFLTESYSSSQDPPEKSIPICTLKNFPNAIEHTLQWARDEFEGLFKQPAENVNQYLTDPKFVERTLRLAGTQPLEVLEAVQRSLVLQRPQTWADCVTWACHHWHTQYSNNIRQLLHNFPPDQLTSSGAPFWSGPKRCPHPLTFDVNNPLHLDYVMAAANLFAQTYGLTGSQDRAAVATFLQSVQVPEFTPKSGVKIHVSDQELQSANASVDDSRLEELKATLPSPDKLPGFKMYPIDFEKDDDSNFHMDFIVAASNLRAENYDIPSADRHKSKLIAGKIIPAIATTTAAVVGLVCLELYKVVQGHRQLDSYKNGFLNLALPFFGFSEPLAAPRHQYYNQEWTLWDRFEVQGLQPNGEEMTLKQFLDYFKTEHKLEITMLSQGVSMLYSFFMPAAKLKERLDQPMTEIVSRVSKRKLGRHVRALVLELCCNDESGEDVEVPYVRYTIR

[9] = target: T3, Ubiquitin-conjugating enzyme E2 T; assay: as §1; summary of the method: as §2
[10] = target: T2, Ubiquitin-conjugating enzyme E2 T (Homo sapiens); assay: Binding affinity to human 15N-labelled C-terminal flexible tail lacking Ube2T (1 to 154 residues) (unknown origin) at 500 uM by NMR spectrocopy
Summary of the method: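 [1H-15N]-HSQC spectra recorded on 50 μM 15N-Ube2T ΔC (residues 1-154) with compound added at 100, 300 and 500 μM. Read-out was weakening or loss of resonance peaks compared with the apo spectrum.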

| Activity [1] | Activity [2] | further results | Structure (SMILES) |
| --- | --- | --- | --- |
| Dose-dependent effect | – | – | N=C(N)c1ccc(N2CCCC2)nc1 |
| inactive | inactive | – | CC1CCN(c2ccc(C(=N)N)cn2)C1 (stereo not drawn) |
| Dose-dependent effect | – | – | N=C(N)c1ccc(-n2cccn2)nc1 |
| Dose-dependent effect | – | Activity [3]: Active; Activity [4]: Active; Activity [5]: inactive; pKd [6]: 4.75; Activity [7]: inactive; inhibition [8]: inactive; pKd [9]: 4.67; Activity [10]: Active | Cc1cc(C)n(-c2ccc(C(=N)N)cn2)n1 |
| – | – | pKd [6]: 4.80 | [Cl-].[Cl-].[Zn+2] [ZINC CHLORIDE] |
| inactive | inactive | – | N=C(N)c1ccc(N2CCCCC2)nc1 |
| inactive | inactive | – | CC1CCCN1c1ccc(C(=N)N)cn1 (stereo not drawn) |
